Tests used:
Format in all cases: functional, cell-based
[1] = target: T1, D(2) dopamine receptor (Homo sapiens, UniProt P14416); assay: Antagonist activity at human recombinant D2 receptor expressed in HEK293 cells by FLIPR assay
[2] = target: T2, D(4) dopamine receptor (Homo sapiens, UniProt P21917); assay: Activity at human recombinant D4.4 receptor expressed in HEK293 cells by FLIPR assay
T2 sequence (P21917 whole entry): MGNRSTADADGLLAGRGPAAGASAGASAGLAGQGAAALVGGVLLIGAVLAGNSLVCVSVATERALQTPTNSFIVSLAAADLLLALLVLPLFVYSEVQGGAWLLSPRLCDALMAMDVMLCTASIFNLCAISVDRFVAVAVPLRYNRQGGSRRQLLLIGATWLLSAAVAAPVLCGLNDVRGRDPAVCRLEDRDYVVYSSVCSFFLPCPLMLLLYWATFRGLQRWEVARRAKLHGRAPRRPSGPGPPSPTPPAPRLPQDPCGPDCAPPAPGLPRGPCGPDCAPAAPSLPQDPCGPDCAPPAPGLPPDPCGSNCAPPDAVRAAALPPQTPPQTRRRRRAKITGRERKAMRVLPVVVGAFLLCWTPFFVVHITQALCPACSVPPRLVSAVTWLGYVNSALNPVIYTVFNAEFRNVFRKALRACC

[3] = target: T1, D(2) dopamine receptor; assay: Agonist activity at human recombinant D2 receptor expressed in HEK293 cells by FLIPR assay
Outline: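 Calcium flux (FLIPR) in HEK-293 cells coexpressing recombinant human D2L with chimeric Gqo5. Efficacy is the maximal response relative to 10 µM dopamine (100%). EC50 is the concentration giving half-maximal stimulation. Values are means (SEM, n ≥ 3).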

T1 sequence (P14416 whole entry): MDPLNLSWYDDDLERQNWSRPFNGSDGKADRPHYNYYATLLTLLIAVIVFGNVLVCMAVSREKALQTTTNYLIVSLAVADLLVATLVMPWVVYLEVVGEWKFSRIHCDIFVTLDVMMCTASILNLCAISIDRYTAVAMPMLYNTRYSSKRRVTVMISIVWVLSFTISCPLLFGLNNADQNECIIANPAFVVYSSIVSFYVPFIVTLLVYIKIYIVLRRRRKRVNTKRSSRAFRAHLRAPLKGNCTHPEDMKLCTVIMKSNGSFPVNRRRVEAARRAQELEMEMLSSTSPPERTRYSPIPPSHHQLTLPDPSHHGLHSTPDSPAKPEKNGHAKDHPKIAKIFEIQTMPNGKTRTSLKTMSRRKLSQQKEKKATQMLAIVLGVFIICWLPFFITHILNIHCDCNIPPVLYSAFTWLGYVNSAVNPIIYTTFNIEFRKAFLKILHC

SMILES | IC50 [1] [µM] | EC50 [2] [µM] | EC50 [3] [µM]
CO/N=C(/CCN1CCN(c2ccccn2)CC1)c1ccc(Cl)cc1 | > 10 | 0.0566 | > 10
CO/N=C(/CCN1CCN(c2ccccn2)CC1)c1ccccc1Cl | > 10 | 0.0572 | > 10
CCO/N=C(\CCN1CCN(c2ccccc2OC)CC1)c1ccccc1 | > 10 | 0.338 | > 10
Cc1cccc(/C(=N\O)C(O)CN2CCN(c3ccccn3)CC2)c1 (centres undefined) | > 10 | 0.0448 | > 10
CC(C)O/N=C(\CCN1CCN(c2ccccn2)CC1)c1ccccc1 | > 10 | 0.164 | > 10
CCO/N=C(\CCN1CCN(c2ncccn2)CC1)c1ccccc1 | > 10 | 0.615 | > 10
N#Cc1cccc(/C(CCN2CCN(c3ccccn3)CC2)=N/O)c1 | > 10 | 0.0131 | > 10
CO/N=C(\CCCN1CCN(c2ccccn2)CC1)c1ccc(F)cc1 | > 10 | 0.0417 | > 10
COC(CN1CCN(c2ccccn2)CC1)/C(=N/O)c1cccc(C)c1 (centres undefined) | > 10 | 5.37 | > 10
O/N=C(/CN1CCN(c2ccccn2)CC1)c1ccc(F)cc1 | > 10 | > 10 | > 10
CO/N=C(\CCN1CCCC(c2ccccn2)C1)c1ccc(Cl)cc1 (centres undefined) | > 10 | 0.606 | > 10
CCCCO/N=C(\CCN1CCN(c2ccccn2)CC1)c1ccccc1 | > 10 | 0.382 | > 10
O/N=C(/CCN1CCN(c2ccccn2)CC1)c1ccccc1 | > 10 | 0.0217 | > 10
Cc1ccc(O)c(/C(CCN2CCN(c3ccccn3)CC2)=N/O)c1 | > 10 | 0.0192 | > 10
CCCO/N=C(\CCN1CCN(c2ccccn2)CC1)c1ccccc1 | > 10 | 0.32 | > 10
CO/N=C(/CCN1CCN(c2ccccn2)CC1C)c1ccc(Cl)cc1 (centres undefined) | > 10 | 0.099 | > 10
CO/N=C(\CCN1CCN(c2ccccn2)CC1)c1ccc(Br)cc1 | > 10 | 0.183 | > 10
CCO/N=C(\CCN1CCN(c2ccc(OC)cc2)CC1)c1ccccc1 | > 10 | > 10 | > 10
CO/N=C(\CCN1CCN(c2ccccc2OC(C)C)CC1)c1ccc(F)cc1 | > 10 | 0.594 | > 10
O/N=C(\CCN1CCN(c2ccccn2)CC1)c1cccc(Cl)c1 | > 10 | 0.0119 | > 10
CO/N=C(\CCN1CCN(c2ccccn2)CC1)c1cc(C)cc(C)c1 | > 10 | 0.175 | > 10
CO/N=C(/CCN1CCN(c2ccccn2)CC1)c1ccccc1 | > 10 | 0.0241 | > 10
CO/N=C(/CN1CCN(c2ccccn2)CC1)c1ccc(F)cc1 | > 10 | 4.29 | > 10

SMILES | IC50 [1] [µM] | EC50 [2] [µM] | EC50 [3] [µM]
CO/N=C(/c1cccnc1)C(O)CN1CCN(c2ccccn2)CC1 (centres undefined) | > 10 | 0.123 | > 10
Cc1cccc(/C(CCN2CCN(c3ccccn3)CC2)=N/O)c1 | > 10 | 0.0023 | > 10
O/N=C(\CCN1CCN(c2ccccn2)CC1)c1ccc(Cl)cc1 | > 10 | 0.475 | > 10
CO/N=C(\CCN1CCN(c2ccccn2)CC1)c1ccc(Cl)cc1Cl | > 10 | 0.249 | > 10
CCO/N=C(\CCN1CCN(c2ccccc2C#N)CC1)c1ccccc1 | > 10 | 0.0487 | > 10
Cc1cccc(/C(=N/O)C(O)CN2CCN(c3ccccn3)CC2)c1 (centres undefined) | > 10 | 0.0049 | > 10
CO/N=C(/CCN1CCN(c2ccccn2)CC1)c1ccc(Cl)c(Cl)c1 | > 10 | 0.341 | > 10
O/N=C(\CCN1CCN(c2nccs2)CC1)c1ccccc1 | > 10 | 0.0495 | > 10
CO/N=C(/CCN1CCN(c2ccccn2)CC1)c1ccc(Br)cc1 | > 10 | 0.082 | > 10
CO/N=C(/CCN1CCN(c2ccccn2)CC1)c1ccc(F)c(Cl)c1 | > 10 | 0.095 | > 10
CCO/N=C(/CCN1CCN(c2ccccn2)CC1)c1ccccc1 | > 10 | 0.045 | > 10
O/N=C(\CCN1CCN(c2ccccn2)CC1)c1cccc(F)c1 | > 10 | 0.0171 | > 10
CO/N=C(/CCN1CCN(c2ccccn2)CC1)c1ccc(C)c(C)c1 | > 10 | 0.091 | > 10
CO/N=C(/CCN1CCN(c2ccccc2OC(C)C)CC1)c1ccc(F)cc1 | > 10 | 0.601 | > 10
CO/N=C(/CCN1CCN(c2ccccn2)CC1)c1ccccc1C | > 10 | 0.0401 | > 10
CO/N=C(/c1ccc(Cl)cc1)C(CN1CCN(c2ccccn2)CC1)OC (centres undefined) | > 10 | 0.285 | > 10
O/N=C(/CCN1CCN(c2ncccn2)CC1)c1ccccc1 | > 10 | 0.069 | > 10
C=CCO/N=C(\CCN1CCN(c2ccccn2)CC1)c1ccccc1 | > 10 | 0.35 | > 10
Cc1ccccc1/C(CCN1CCN(c2ccccn2)CC1)=N/O | > 10 | 0.0042 | > 10
CO/N=C(/c1ccc(Cl)cc1)C(COC(C)C)CN1CCN(c2ccccn2)CC1 (centres undefined) | > 10 | 3.21 | > 10
CO/N=C(/CCN1CCC(c2cccc[n+]2[O-])CC1)c1ccc(Cl)cc1 | > 10 | 0.0464 | > 10
Cc1ccc(OCc2ccccc2)c(/C(CCN2CCN(c3ccccn3)CC2)=N/O)c1 | > 10 | > 10 | > 10
O/N=C(\CCN1CCN(c2ccccn2)CC1)c1ccc(F)cc1F | > 10 | 0.0089 | > 10

SMILES | IC50 [1] [µM] | EC50 [2] [µM] | EC50 [3] [µM]
CO/N=C(/CCN1CCN(c2ccccn2)CC1)c1ccc(Cl)cc1Cl | > 10 | 0.296 | > 10
O/N=C(/CCN1CCN(c2ccccn2)CC1)c1ccccc1Cl | > 10 | 0.025 | > 10
CO/N=C(\CCN1CCN(c2ccccn2)CC1)c1cccc(C#N)c1 | > 10 | 0.0637 | > 10
CO/N=C(/CCN1CCN(c2ccccn2)CC1)c1cc(C)cc(C)c1 | > 10 | 0.0747 | > 10
COC(CN1CCN(c2ccccn2)CC1)/C(=N\O)c1cccc(C)c1 (centres undefined) | > 10 | 0.0345 | > 10
Cc1cc(C)cc(/C(CCN2CCN(c3ccccn3)CC2)=N/O)c1 | > 10 | 0.0458 | > 10
CCO/N=C(\CCN1CCN(c2ncccc2C)CC1)c1ccccc1 | > 10 | 0.253 | > 10
O/N=C(\CN1CCN(c2ccccn2)CC1)c1ccc(F)cc1 | > 10 | 0.026 | > 10
CO/N=C(\CCN1CCC(c2cccc[n+]2[O-])CC1)c1ccc(Cl)cc1 | > 10 | 0.084 | > 10
O/N=C(\CCN1CCN(c2ncccn2)CC1)c1ccccc1 | > 10 | 0.0392 | > 10
CO/N=C(\CCN1CCN(c2ccccn2)CC1)c1ccccc1Cl | > 10 | 0.0423 | > 10
CO/N=C(\c1ccc(Cl)cc1)C(CN1CCN(c2ccccn2)CC1)OC (centres undefined) | > 10 | 0.195 | > 10
CCO/N=C(\CCN1CCN(c2ccccc2)CC1)c1ccccc1 | > 10 | 0.109 | > 10
O/N=C(\CCN1CCN(c2ccccn2)CC1)c1ccc(F)cc1 | > 10 | 0.031 | > 10
CCO/N=C(\CCN1CCN(c2cccc(OC)c2)CC1)c1ccccc1 | > 10 | 2.68 | > 10
Cc1ccccc1/C(CCN1CCN(c2ccccn2)CC1)=N\O | > 10 | 0.0203 | > 10
O/N=C(\CCN1CCN(c2ccccn2)CC1)c1ccccc1Cl | > 10 | 0.024 | > 10
CO/N=C(\CCN1CCN(c2ccccn2)CC1)c1ccc(Cl)c(C)c1 | > 10 | 0.135 | > 10
O/N=C(\CCCN1CCN(c2ccccn2)CC1)c1ccc(F)cc1 | > 10 | 0.0095 | > 10
CCO/N=C(\CCN1CCN(c2ncccc2C#N)CC1)c1ccccc1 | > 10 | 0.139 | > 10
N#Cc1cccnc1N1CCN(CC/C(=N/O)c2ccccc2)CC1 | > 10 | 0.02 | > 10
N#Cc1cccnc1N1CCN(CC/C(=N\O)c2ccccc2)CC1 | > 10 | 0.018 | > 10
